In ChEMBL document CHEMBL1250523, “Synthesis and biological activities of new di- and trimeric quinoline derivatives” (Bioorg Med Chem, 2010):
pIC50: −log10 of the molar value.

Tests used:
Assay type in all cases: protein assay
[1] = target: Bcl-xL/Bcl-2-like protein 11 (Homo sapiens, UniProt Q07817); assay: Inhibition of GST-tagged Bcl-xl/FITC-conjugated Bim interaction by fluorescence polarisation assay
[2] = target: Bcl-xL/BH3-interacting domain death agonist (Homo sapiens, UniProt Q07817); assay: Inhibition of GST-tagged Bcl-xl/FITC-conjugated Bid interaction by fluorescence polarisation assay
Bcl-xL/BAK = Bcl-xL/BAK (Homo sapiens, UniProt Q07817); assay: Inhibition of GST-tagged […]/FITC-conjugated Bak interaction by fluorescence polarisation assay
Bcl-xL/BAX = Bcl-xL/BAX (Homo sapiens, UniProt Q07812+Q07817); assay: Inhibition of GST-tagged Bcl-xl/FITC-conjugated Bax interaction by fluorescence polarisation assay
[3] = target: Bcl-xL/Bcl-2-binding component 3 (Homo sapiens, UniProt Q07817+Q9BXH1); assay: Inhibition of GST-tagged Bcl-xl/FITC-conjugated PUMA interaction by fluorescence polarisation assay
[4] = target: Apoptosis regulator BAX/Induced myeloid leukemia cell differentiation protein Mcl-1 (Homo sapiens, UniProt Q07812+Q07820); assay: Inhibition of GST-tagged Mcl-1/FITC-conjugated Bax interaction by fluorescence polarisation assay
Outline: (§1)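 Recombinant GST-fused anti-apoptotic protein (Bcl-xl, Bcl-2, Bfl-1 or Mcl-1, each lacking its C-terminal tail) at 100 nM, incubated in the dark with 15 nM N-terminally FITC-labelled BH3 peptide (Bak, Bax, Bid or Bim) and a range of compound concentrations. Fluorescence polarisation was read, and IC50 was derived from the concentration-response curve.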

[5] = target: Apoptosis regulator BAX/Bcl-2-related protein A1 (Homo sapiens, UniProt Q07812+Q16548); assay: Inhibition of GST-tagged Bfl-1/FITC-conjugated Bax interaction by fluorescence polarisation assay; outline: as §1
[6] = target: Apoptosis regulator BAX/Bcl-2 (Homo sapiens, UniProt P10415+Q07812); assay: Inhibition of GST-tagged Bcl-2/FITC-conjugated Bax interaction by fluorescence polarisation assay; outline: as §1
Chain of Apoptosis regulator BAX/Bcl-2 (P10415 whole entry): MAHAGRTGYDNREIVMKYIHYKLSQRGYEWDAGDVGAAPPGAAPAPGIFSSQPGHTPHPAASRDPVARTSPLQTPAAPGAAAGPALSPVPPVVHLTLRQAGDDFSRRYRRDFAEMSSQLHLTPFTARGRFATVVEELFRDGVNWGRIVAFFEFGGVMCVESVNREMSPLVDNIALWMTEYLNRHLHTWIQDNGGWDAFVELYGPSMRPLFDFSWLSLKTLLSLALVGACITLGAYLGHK
Chain of Apoptosis regulator BAX/Bcl-2 (Q07812 whole entry): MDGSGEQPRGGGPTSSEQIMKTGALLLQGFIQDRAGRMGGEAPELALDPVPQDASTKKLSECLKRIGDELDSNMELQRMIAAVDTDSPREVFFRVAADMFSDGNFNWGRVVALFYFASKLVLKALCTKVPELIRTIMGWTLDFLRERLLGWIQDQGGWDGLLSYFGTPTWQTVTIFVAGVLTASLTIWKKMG

Chain of Bcl-xL/Bcl-2-binding component 3 (Q07817 whole entry): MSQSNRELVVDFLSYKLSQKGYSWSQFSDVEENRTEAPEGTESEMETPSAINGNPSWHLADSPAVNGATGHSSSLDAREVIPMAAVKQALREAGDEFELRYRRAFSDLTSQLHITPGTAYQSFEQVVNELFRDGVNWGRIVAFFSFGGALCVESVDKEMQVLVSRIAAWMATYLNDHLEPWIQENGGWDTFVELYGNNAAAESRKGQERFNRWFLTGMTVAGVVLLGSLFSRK
Chain of Bcl-xL/Bcl-2-binding component 3 (Q9BXH1 whole entry): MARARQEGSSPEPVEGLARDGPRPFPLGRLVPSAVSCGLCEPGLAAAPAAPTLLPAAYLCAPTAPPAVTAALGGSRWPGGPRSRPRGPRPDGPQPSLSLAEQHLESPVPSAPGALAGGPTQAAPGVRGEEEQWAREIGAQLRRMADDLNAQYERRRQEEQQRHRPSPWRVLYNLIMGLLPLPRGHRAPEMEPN
Chain of Bcl-xL/BAK (Q07817 whole entry): as the sequence (Q07817 whole entry) above
Chain of Bcl-xL/BAK (Q16611 whole entry, further chain): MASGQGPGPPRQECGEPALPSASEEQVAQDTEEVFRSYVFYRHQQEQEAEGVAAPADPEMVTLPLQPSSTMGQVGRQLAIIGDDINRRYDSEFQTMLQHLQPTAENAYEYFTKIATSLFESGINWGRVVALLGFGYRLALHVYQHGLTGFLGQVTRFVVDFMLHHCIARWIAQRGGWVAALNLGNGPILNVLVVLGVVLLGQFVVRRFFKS
Chain of Bcl-xL/BH3-interacting domain death agonist (Q07817 whole entry, the tested form may be a part): as the sequence (Q07817 whole entry) above
Chain of Bcl-xL/BH3-interacting domain death agonist (P55957 whole entry, further chain, the tested form may be a part): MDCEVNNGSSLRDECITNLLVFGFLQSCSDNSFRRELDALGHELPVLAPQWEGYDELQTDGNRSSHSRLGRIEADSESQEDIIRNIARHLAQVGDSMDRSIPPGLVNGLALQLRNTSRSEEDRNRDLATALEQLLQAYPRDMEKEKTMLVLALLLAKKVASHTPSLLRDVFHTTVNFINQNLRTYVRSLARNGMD
Chain of Bcl-xL/BAX (Q07817 whole entry): as the sequence (Q07817 whole entry) above
Chain of Bcl-xL/BAX (Q07812 whole entry): as the sequence (Q07812 whole entry) above
Chain of Bcl-xL/Bcl-2-like protein 11 (Q07817 whole entry, the tested form may be a part): as the sequence (Q07817 whole entry) above
Chain of Bcl-xL/Bcl-2-like protein 11 (O43521 whole entry, further chain, the tested form may be a part): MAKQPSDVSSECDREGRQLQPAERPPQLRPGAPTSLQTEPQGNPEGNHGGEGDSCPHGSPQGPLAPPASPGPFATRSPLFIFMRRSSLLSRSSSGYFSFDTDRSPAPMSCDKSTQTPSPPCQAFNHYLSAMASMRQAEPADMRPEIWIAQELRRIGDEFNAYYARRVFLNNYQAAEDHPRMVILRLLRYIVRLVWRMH
Chain of Apoptosis regulator BAX/Induced myeloid leukemia cell differentiation protein Mcl-1 (Q07820 whole entry, the tested form may be a part): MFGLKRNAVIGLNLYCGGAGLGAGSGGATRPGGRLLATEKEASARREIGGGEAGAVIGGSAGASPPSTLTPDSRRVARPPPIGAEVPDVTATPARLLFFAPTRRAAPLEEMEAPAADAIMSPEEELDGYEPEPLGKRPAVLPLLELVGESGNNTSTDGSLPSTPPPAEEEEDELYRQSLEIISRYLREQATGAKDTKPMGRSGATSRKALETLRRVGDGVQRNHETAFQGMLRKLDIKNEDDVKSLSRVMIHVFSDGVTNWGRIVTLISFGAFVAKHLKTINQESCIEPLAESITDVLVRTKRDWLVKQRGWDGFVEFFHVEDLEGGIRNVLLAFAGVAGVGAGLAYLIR
Chain of Apoptosis regulator BAX/Induced myeloid leukemia cell differentiation protein Mcl-1 (Q07812 whole entry, the tested form may be a part): as the sequence (Q07812 whole entry) above
Chain of Apoptosis regulator BAX/Bcl-2-related protein A1 (Q07812 whole entry): as above
Chain of Apoptosis regulator BAX/Bcl-2-related protein A1 (Q16548 whole entry): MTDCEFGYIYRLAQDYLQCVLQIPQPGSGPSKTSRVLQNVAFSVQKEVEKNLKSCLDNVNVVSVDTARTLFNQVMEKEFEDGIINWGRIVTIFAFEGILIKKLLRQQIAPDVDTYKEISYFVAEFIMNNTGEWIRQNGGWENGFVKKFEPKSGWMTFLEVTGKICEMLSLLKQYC

pIC50 [1]	pIC50 (Bcl-xL/BAK)	pIC50 (Bcl-xL/BAX)	pIC50 [3]	pIC50 [4]	pIC50 [5]	pIC50 [6]	Compound	pIC50 [2]
4.33	4.13	3.61	4.27				CCOc1nc2ccccc2cc1-c1cc(C(C)C)c2cc(-c3cc(C(C)C)c4ccc(OC)nc4c3)c(OC)nc2c1	4.68
4.54	< 3.00	< 3.00	< 3.00				COc1ccc2c(CC(C)C)cc(-c3cc4c(C(C)C)cccc4nc3OC)cc2n1	< 3.00
4.03	4.60	4.59	4.38	4.34	4.17	4.37	CCC(C)c1cc(-c2cc3c(CC(C)C)cc(-c4cc5c(C(C)C)cccc5nc4OC)cc3nc2OC)cc2nc(OC)ccc12 (racemic)	4.57
